# Assay results collected from several papers.
# Protocols differ between the studies behind these lines.
# Target: AP2-associated protein kinase 1 (AAK1, Homo sapiens, UniProt Q2M2I8)
SMILES,assay,conditions,remaining binding
CN(C)c1nccc(-c2cnn3ncccc23)n1,binding,1 µM,75%
COc1cnc(Nc2cccc(S(N)(=O)=O)c2)nc1N1CCN(c2ccccc2)CC1,"binding, competition with immobilised ligand",1 µM,73%
FC(F)(F)Oc1cccc(-c2cnc3ccc(-c4ccncc4)nn23)c1,"cell-free assay, competition with immobilised ligand",5 µM,14%
CCc1ccccc1C(=O)Nc1n[nH]c2c(C)c(F)c(C3C(C#N)=C(C)N(C)C(C)=C3C#N)cc12,binding,1 µM,81%
N[C@@H]1CCN(c2nccc(-c3cnn4ncccc34)n2)C1,binding,1 µM,73%
CCN1CCN(Cc2ccc(C(=O)Nc3ccc(C)c(Oc4ccc5c(c4)CC(=O)N5)c3)cc2C(F)(F)F)CC1,"binding, competition with immobilised ligand",1 µM,100%
CN(c1nccc(-c2cnn3ncccc23)n1)C1CC1,binding,1 µM,100%
O=C(NCC1CCOCC1)c1n[nH]cc1NC(=O)c1c(F)cccc1F,"binding, competition with immobilised ligand",1 µM,86%
COc1ccnn2ncc(-c3ccnc(N(C)C)n3)c12,binding,1 µM,100%
O=C(c1ccc(Nc2ncc(Cl)c(-c3ccc(Cl)s3)n2)cc1)N1CCC(N2CCCC2)CC1,"binding, competition with immobilised ligand",1 µM,41%
O=c1nc(-c2ccccn2)sc2ccccc12,binding,1 µM,100%
O=C(c1ccc(Nc2nccc(-c3cc4ccccc4s3)n2)cc1)N1CCC(N2CCCC2)CC1,"binding, competition with immobilised ligand",1 µM,21%
O=C(Nc1cccnn1)N1CC(C/C=C/c2cncc(Oc3ccc(C(F)(F)F)cn3)n2)C1,"cell-free assay, competition with immobilised ligand",1 µM,100%
c1cncc(-c2cccc(Nc3nccc(NC4CCCCC4)n3)c2)c1,"binding, competition with immobilised ligand",10 µM,33%
CCCCN(CCCC)C(=O)CN1C[C@H](c2cc(OC)c3c(c2)OCO3)[C@@H](C(=O)O)[C@@H]1CC(C)(C)CCC,binding,1 µM,100%
c1cnn2ncc(-c3ccnc(N4CCC45COC5)n3)c2c1,binding,1 µM,76%
O=C(NCc1ncc(C(F)(F)F)cc1Cl)c1ccc2c(c1)C1(CCS(=O)(=O)CC1)[C@@H](C1CC1)N2S(=O)(=O)c1ccc(F)cc1,binding,1 µM,100%
C[C@@H]1CCN(c2nccc(-c3cnn4ncccc34)n2)C1,binding,1 µM,71%
CC(=O)C1=C(C)N(c2cccc(C(F)(F)F)c2)C(=O)N[C@@H]1c1ccc(C#N)nc1,binding,1 µM,100%
O=C(NCCCN1CCOCC1)c1ccc(Nc2nccc(-c3cc4ccccc4s3)n2)cc1,"binding, competition with immobilised ligand",1 µM,27%
N#CC1(c2ccccn2)CCN(Cc2cc(C(=O)N3CCCC3)c(=O)n3ccccc23)CC1,binding,1 µM,100%
Nc1ncc2c(n1)-c1c([nH]c3ccc(C#CC4CC4)cc13)CCCC2,"binding, competition with immobilised ligand",1 µM,92%
